Reference: ChEMBL document CHEMBL1131208, “Substituted 2-iminopiperidines as inhibitors of human nitric oxide synthase isoforms” (J Med Chem, 1998)

How the values were obtained:
[1] = biological target: Nitric oxide synthase 1 (Homo sapiens, UniProt P29475); test: Inhibition of human Neuronal nitric oxide synthase
[2] = biological target: T1, Nitric oxide synthase 3 (Homo sapiens, UniProt P29474); test: inhibition of human endothelial constitutive Endothelial nitric oxide synthase (heNOS)
T1 sequence (P29474 whole entry): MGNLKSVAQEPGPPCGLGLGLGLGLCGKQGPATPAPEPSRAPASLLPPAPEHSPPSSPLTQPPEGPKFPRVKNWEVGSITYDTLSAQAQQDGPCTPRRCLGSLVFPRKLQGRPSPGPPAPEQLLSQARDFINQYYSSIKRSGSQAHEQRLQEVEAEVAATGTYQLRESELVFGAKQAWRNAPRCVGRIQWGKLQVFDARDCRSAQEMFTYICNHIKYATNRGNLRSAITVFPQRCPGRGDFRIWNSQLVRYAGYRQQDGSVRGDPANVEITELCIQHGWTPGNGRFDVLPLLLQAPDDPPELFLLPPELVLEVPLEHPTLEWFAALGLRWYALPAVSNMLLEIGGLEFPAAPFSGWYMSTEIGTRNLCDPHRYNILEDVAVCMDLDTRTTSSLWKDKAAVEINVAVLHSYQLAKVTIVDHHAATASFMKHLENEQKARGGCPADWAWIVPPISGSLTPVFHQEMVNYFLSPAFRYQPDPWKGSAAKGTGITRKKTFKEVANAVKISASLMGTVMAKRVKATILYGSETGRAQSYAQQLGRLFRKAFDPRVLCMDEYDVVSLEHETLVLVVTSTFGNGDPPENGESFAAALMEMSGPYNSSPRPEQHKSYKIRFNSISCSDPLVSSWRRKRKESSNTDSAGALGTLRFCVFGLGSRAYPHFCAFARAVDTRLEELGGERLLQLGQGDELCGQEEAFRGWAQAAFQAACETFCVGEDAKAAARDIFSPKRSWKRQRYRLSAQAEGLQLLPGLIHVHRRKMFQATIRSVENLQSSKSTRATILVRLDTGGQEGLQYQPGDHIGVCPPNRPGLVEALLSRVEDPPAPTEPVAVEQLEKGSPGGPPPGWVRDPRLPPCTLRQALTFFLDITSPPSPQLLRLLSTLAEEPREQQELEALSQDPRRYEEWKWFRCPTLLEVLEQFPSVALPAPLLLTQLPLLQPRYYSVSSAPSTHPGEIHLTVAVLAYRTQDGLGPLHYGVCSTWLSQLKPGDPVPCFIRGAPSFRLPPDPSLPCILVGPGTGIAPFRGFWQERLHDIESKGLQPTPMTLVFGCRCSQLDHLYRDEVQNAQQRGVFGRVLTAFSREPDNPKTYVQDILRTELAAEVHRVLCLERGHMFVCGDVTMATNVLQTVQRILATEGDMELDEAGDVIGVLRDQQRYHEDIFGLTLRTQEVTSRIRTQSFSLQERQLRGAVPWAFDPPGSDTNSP

[3] = biological target: Nitric oxide synthase (inducible and endothelial) (Homo sapiens) (UniProt P35228+P29474); test: Selectivity is the ratio between the IC50 values of heNOS and hiNOS; assay type: protein assay
Nitric oxide synthase (inducible and endothelial) (Homo sapiens), sequence (P35228 whole entry, looked up, one chain of several): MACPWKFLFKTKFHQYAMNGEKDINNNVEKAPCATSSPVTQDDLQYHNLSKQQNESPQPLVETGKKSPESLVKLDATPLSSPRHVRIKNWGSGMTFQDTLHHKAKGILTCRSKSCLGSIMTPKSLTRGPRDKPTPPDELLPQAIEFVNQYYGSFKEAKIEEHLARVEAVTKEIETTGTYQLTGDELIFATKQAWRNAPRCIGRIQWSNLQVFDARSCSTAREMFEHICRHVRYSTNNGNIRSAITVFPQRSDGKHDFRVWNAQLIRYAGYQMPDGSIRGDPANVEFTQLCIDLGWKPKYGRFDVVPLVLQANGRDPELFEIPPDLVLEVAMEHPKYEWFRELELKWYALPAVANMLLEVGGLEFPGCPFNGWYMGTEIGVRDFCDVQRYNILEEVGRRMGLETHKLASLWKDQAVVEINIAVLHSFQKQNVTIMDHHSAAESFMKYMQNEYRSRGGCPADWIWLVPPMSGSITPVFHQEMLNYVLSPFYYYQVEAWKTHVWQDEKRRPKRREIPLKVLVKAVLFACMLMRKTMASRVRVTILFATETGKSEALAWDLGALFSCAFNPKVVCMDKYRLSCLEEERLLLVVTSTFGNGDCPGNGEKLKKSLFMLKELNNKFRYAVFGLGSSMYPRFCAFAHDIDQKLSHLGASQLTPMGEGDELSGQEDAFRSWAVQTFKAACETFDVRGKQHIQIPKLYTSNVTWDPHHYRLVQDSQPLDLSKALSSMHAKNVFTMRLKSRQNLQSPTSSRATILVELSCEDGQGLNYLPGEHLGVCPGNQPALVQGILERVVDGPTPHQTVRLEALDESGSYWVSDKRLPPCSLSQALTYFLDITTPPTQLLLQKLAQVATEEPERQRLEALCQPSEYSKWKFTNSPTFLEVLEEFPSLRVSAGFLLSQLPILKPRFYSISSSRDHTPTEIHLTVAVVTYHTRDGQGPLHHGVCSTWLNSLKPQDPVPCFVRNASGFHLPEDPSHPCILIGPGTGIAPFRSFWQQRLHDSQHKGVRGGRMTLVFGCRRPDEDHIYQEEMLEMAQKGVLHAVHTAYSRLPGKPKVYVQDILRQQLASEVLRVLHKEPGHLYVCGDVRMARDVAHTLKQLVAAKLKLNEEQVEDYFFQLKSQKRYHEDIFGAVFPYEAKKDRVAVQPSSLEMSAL
Method in brief: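 Recombinant human iNOS/eNOS expressed in Sf9 cells (baculovirus), partially purified by DEAE-Sepharose. Eight inhibitor concentrations were tested with 30 μM final L-arginine containing [3H]arginine, in Tris pH 7.6 with BSA, DTT, CaCl2, FAD, tetrahydrobiopterin and NADPH, 15 min at 37 °C. eNOS also had 40 nM calmodulin. [3H]citrulline was separated on cation-exchange resin and counted. Assays were run at least in duplicate; IC50 was derived.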

[4] = biological target: Nitric oxide synthase, inducible (Homo sapiens, UniProt P35228); test: Inhibition of human Inducible nitric oxide synthase
Nitric oxide synthase, inducible, sequence (P35228 whole entry): as the sequence (P35228 whole entry, looked up, one chain of several) above

[5] = system: Rattus norvegicus; test: Compound at an oral dose of 10 mg/Kg was tested in vivo for the inhibition of plasma nitrite levels in LPS-treated rats; assay type: functional
Method in brief: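 Male Lewis rats dosed orally 1 h before intraperitoneal LPS (10–12.5 mg/kg) to induce iNOS. Plasma nitrite/nitrate measured 5 h after LPS by fluorometric assay. Percent inhibition is relative to LPS-only versus saline controls; n = 6 animals/dose.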

Nitric oxide synthase 1, sequence (P29475 whole entry): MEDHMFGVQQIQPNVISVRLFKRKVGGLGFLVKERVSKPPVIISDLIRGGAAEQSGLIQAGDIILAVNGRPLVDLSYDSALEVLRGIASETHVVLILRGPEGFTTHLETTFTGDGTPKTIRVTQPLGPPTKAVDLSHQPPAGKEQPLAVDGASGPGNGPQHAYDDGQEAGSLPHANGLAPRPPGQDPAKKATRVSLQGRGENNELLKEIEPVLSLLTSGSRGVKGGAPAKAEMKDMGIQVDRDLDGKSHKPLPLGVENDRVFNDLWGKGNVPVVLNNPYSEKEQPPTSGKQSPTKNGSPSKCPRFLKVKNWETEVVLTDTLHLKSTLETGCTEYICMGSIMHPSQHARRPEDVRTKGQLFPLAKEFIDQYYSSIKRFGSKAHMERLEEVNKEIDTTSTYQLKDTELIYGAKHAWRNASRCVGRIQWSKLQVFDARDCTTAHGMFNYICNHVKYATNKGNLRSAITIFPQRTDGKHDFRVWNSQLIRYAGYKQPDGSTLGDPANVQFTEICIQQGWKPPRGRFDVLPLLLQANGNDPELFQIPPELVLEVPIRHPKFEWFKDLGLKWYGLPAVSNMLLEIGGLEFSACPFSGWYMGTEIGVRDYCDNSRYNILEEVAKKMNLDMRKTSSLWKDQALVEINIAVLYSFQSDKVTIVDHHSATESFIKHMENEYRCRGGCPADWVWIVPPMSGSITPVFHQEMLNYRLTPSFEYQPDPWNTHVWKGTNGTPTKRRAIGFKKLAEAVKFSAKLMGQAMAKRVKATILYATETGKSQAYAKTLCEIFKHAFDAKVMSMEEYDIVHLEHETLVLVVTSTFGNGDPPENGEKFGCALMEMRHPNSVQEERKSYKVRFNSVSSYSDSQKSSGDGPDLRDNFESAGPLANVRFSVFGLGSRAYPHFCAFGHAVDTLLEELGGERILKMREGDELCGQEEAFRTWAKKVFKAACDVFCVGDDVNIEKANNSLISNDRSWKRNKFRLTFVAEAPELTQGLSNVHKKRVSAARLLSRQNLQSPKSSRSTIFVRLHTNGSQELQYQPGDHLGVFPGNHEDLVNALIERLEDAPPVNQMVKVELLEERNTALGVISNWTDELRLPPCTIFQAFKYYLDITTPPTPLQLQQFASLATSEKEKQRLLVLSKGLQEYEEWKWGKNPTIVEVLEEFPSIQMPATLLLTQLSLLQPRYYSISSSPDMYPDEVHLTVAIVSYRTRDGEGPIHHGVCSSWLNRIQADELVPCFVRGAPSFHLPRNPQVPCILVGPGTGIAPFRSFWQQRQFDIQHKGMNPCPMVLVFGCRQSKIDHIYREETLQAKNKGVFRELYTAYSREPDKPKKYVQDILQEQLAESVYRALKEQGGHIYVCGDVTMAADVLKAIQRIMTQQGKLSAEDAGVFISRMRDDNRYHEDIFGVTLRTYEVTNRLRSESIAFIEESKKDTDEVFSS

Row | IC50 [1] [µM] | IC50 [2] [µM] | Selectivity [3] | IC50 [4] [µM] | SMILES | inhibition in vivo at 10 mg/kg [5] [%]
1 | 0.7 | 3 | 0.5 | 6 | CC1CCCN=C1N (stereo not given) | –
2 | 5.9 | 5.3 | 1.6 | 3.4 | CC1(C)CCN=C(N)C1 | –
3 | > 100 | > 100 | – | > 100 | CCCC1CCN=C(N)C1 (stereo not given) | –
4 | – | – | – | 0.1 | CC1CCN=C(N)C1 (stereo not given) | 87
5 | – | 58 | – | 5.1 | CC1CCC(N)=NC1 (stereo not given) | –
6 | 0.4 | 0.6 | 1 | 0.5 | CC1CCCC(N)=N1 (stereo not given) | –
7 | 3.3 | 47 | 15 | 3.2 | NC1=NCCC(C(F)(F)F)C1 (stereo not given) | 24
8 | 0.5 | 2 | 4 | 0.5 | NC1=NC(C(F)(F)F)CCC1 (stereo not given) | –
9 | – | – | 5 | – | CCC1CCN=C(N)C1 (stereo not given) | –

Continued, molecule first:

Row | SMILES | IC50 [1] [µM] | IC50 [2] [µM] | Selectivity [3] | IC50 [4] [µM] | inhibition in vivo at 10 mg/kg [5] [%]
10 | CC1CC(N)=NC(C)C1 (stereo not given) | 0.06 | 0.3 | 4 | 0.08 | 98
11 | NC1=Nc2ccccc2CC1 | 28 | 218 | 2 | 99 | –
12 | N=C1CCCCN1 | – | – | – | 1.1 | 62
13 | NC1=NC(CC2CCCCC2)CCC1 (stereo not given) | – | – | 64 | – | –
14 | NC1=NC(C2CCCCC2)CCC1 (stereo not given) | 5.3 | 142 | 16 | 8.7 | 18
15 | CN1CCCCC1=N | > 100 | > 100 | – | > 100 | –
16 | CCC1CCNC(=N)C1 (stereo not given) | 1.6 | 13 | – | 2.6 | –
17 | CCCC1CCCC(N)=N1 (stereo not given) | 0.5 | 2.2 | 11 | 0.2 | –
18 | NC1=NC(Cc2ccccc2)CCC1 (stereo not given) | 0.9 | – | – | – | –
19 | CNC1=NCCCC1 | > 100 | > 100 | – | > 100 | –
